Experimental data from ChEMBL document CHEMBL2040806, “Synthesis and biological evaluation of analogs of the marine alkaloids granulatimide and isogranulatimide” (Eur J Med Chem, 2012).
pIC50: −log10 of the molar value. Activity calls are given as the source filed them. No cut-off for these calls is given here.

Key:
[1] = Cytotoxicity against p53-mutant human U373 cells after 72 hrs by MTT assay; assay type: functional, cell-based, U-373MG ATCC; details: U373 MG
A549 [2] = assay: Cytotoxicity against human A549 cells after 72 hrs by MTT assay; assay type: functional, cell-based; details: A549, 72 h
B16-F10 = assay: Cytotoxicity against mouse B16F10 cells after 72 hrs by MTT assay; assay type: functional, cell-based; details: B16-F10, 72 h
[3] = Cytotoxicity against human OE21 cells after 72 hrs by MTT assay; assay type: functional, cell-based; details: OE21, 72 h
LoVo = assay: Cytotoxicity against human LoVo cells after 72 hrs by MTT assay; assay type: functional, cell-based
PC-3 = assay: Cytotoxicity against human PC3 cells after 72 hrs by MTT assay; assay type: functional, cell-based; details: PC-3, 72 h
MCF7 = assay: Cytotoxicity against human MCF7 cells after 72 hrs by MTT assay; assay type: functional, cell-based; details: MCF7, 72 h
[4] = Cytotoxicity against human Hs683 cells after 72 hrs by MTT assay; assay type: functional, cell-based; details: Hs 683, 72 h
HCT-116 [5] = assay: Cell cycle arrest in p53 double-mutant human HCT116 cells assessed as mitotic index at 300 nM after 24 hrs by flow cytometric analysis; assay type: functional
How it was run: (§1)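 HCT116 p53-/- cells pretreated with etoposide for 1 h, then released into drug-free medium with or without inhibitor for 23 h; nocodazole added to trap cells exiting G2/M. Mitotic cells scored by phospho-histone H3 labeling and DNA content (propidium iodide) by flow cytometry.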

[6] = molecular target: Glycogen synthase kinase-3 (Sus scrofa, UniProt B2LUN4+I6LNT8); assay: Inhibition of porcine brain GSK3alpha/beta using GS1 as substrate
[7] = molecular target: Dual specificity protein kinase CLK1 (Mus musculus, UniProt P22518); assay: Inhibition of GST-fused mouse recombinant CLK1 expressed in Escherichia coli using RS peptide as substrate
Dual specificity protein kinase CLK1, sequence (P22518 whole entry, the tested form may be a part): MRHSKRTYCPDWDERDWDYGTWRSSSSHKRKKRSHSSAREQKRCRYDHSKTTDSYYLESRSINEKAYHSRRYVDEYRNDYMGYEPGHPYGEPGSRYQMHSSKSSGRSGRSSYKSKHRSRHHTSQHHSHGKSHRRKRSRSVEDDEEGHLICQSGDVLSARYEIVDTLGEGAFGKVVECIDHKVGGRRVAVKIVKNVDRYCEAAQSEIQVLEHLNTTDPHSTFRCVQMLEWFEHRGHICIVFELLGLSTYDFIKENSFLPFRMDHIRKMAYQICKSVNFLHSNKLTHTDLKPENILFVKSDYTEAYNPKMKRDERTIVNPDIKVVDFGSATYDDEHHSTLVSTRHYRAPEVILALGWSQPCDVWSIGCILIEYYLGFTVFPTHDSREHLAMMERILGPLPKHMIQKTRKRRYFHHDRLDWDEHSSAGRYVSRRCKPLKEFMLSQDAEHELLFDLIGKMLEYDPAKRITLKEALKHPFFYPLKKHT
How it was run: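 Blanks subtracted, activity as % of uninhibited maximum, DMSO dilution controls, IC50 from dose-response curves.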

[8] = Inhibition of porcine brain CK1delta/epsilon using CKS peptide as substrate; design: species or system Sus scrofa
[9] = molecular target: Dual specificity tyrosine-phosphorylation-regulated kinase 1A (Rattus norvegicus, UniProt Q63470); assay: Inhibition of GST-fused rat recombinant DYRK1A expressed in Escherichia coli using Woodtide as substrate and [gamma-33P] after 30 mins by scintillation counting
[10] = molecular target: Cyclin-dependent kinase 5/CDK5 activator 1 (Homo sapiens, UniProt Q00535); assay: Inhibition of human recombinant CDK5/p25; assay type: protein-complex assay
Cyclin-dependent kinase 5/CDK5 activator 1, sequence (Q00535 whole entry): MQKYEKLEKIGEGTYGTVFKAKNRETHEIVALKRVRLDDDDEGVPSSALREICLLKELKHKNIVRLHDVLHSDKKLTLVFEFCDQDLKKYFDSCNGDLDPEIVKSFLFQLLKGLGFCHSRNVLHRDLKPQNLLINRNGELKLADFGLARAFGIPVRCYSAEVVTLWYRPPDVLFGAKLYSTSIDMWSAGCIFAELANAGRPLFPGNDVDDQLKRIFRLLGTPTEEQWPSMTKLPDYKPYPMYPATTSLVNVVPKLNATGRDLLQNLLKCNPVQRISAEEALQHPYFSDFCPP
Cyclin-dependent kinase 5/CDK5 activator 1, sequence (Q15078 whole entry, further chain): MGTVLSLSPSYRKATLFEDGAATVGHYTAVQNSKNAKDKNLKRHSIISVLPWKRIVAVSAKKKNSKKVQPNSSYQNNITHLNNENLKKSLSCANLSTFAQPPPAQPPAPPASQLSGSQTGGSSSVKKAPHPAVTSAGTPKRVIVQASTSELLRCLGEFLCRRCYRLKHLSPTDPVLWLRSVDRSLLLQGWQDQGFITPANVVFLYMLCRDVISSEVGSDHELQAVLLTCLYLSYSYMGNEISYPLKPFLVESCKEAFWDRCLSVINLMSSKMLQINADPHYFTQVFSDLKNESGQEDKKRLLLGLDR
How it was run: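 Human recombinant CDK5/p25 assayed in triplicate in buffer C with 1 mg/ml histone H1 at 30 °C, 15 µM ATP final. Activity as % of uninhibited control after blank subtraction; IC50 from dose-response curves.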

HCT-116 [11] = assay: Cell cycle arrest in p53 double-mutant human HCT116 cells assessed as mitotic index after 24 hrs by flow cytometric analysis; assay type: functional; design: concentration or dose not given beside the values; how it was run: as §1
A549 [12] = assay: Cytostatic activity against human A549 cells after 72 hrs by quantitative videomicroscopic analysis; assay type: functional, cell-based

| IC50 [6] [µM] | pIC50 [7] | pIC50 [8] | pIC50 [9] | pIC50 [10] | SMILES | pIC50 [1] | pIC50 (A549 [2]) | pIC50 (B16-F10) | pIC50 [3] | pIC50 (LoVo) | pIC50 (PC-3) | pIC50 (MCF7) | pIC50 [4] | Activity (HCT-116 [5]) [%] | Activity (HCT-116 [11]) [%] | Activity (A549 [12]) |
| --- | --- | --- | --- | --- | --- | --- | --- | --- | --- | --- | --- | --- | --- | --- | --- | --- |
| – | – | – | – | – | O=C1NC(=O)C(c2c(-n3cccn3)[nH]c3ccccc23)=C1Br | 4.57 | 4.60 | 4.89 | 4.57 | 4.62 | 4.57 | 4.57 | 4.54 | – | – | – |
| – | – | – | – | – | NC(=O)Nc1cc(-c2cccc(F)c2)sc1C(=O)N[C@H]1CCCNC1 [AZD-7762] | – | – | – | – | – | – | – | – | 75 | – | – |
| 0.9 | 6.38 | 5.59 | 5.77 | 6.04 | O=C1NC(=O)c2c1c1[nH]ncc1c1[nH]c3ccccc3c21 | < 4.00 | < 4.00 | 4.12 | – | 4.36 | < 4.00 | – | 4.03 | – | – | – |
| – | – | – | – | – | COc1ccc2[nH]c(-n3cccn3)cc2c1 | < 4.00 | < 4.00 | < 4.00 | < 4.00 | 4.15 | < 4.00 | < 4.00 | 4.16 | – | – | – |
| 1.7 | 5.82 | < 5.00 | 5.08 | 5.12 | Cc1ccc2[nH]c3c(c4c(n5cccc35)C(=O)NC4=O)c2c1 | 4.66 | 4.85 | 4.82 | < 4.00 | 4.28 | 4.12 | 4.38 | 4.35 | – | – | – |
| – | – | – | – | – | COc1ccc2[nH]c3c(c4c(n5cccc35)C(=O)N(C)C4=O)c2c1 | 4.55 | 4.44 | 4.57 | < 4.00 | 4.40 | 4.19 | 4.44 | 4.14 | – | – | – |
| – | – | – | – | – | O=C1NC(=O)c2c1c1[nH]cnc1c1[nH]c3ccccc3c21 [GRANULATIMIDE] | 5.22 | 4.74 | 5.30 | – | 5.52 | 4.96 | 4.34 | 4.64 | – | 19.4 | – |
| – | – | – | – | – | Cc1ccc2[nH]c(-n3cccn3)c(C3=C(Br)C(=O)NC3=O)c2c1 | 4.57 | 4.54 | 5.10 | 4.55 | 4.57 | 4.59 | 4.82 | 4.54 | – | 5.5 | – |
| 0.17 | 6.89 | 6.64 | 5.85 | 6.51 | Cc1ccc2[nH]c3c4cn[nH]c4c4c(c3c2c1)C(=O)NC4=O | < 4.00 | < 4.00 | 5.70 | – | 5.30 | < 4.00 | – | < 4.00 | – | 0 | – |
| 0.57 | 6.28 | 5.00 | 5.89 | 5.68 | O=C1NC(=O)c2c1c1c3ccccc3[nH]c1c1cccn21 | 4.48 | 4.74 | 4.72 | 4.12 | 4.96 | 4.30 | 4.31 | 4.28 | – | 9.6 | Active |
| – | – | – | – | – | O=C1CC(c2c(-c3ccc[nH]3)[nH]c3ccccc23)C(=O)N1 (configuration not stated) | 5.40 | 5.10 | 5.70 | 4.17 | 5.10 | 5.05 | 4.46 | 4.60 | – | – | Active |
| – | – | – | – | – | c1ccc2[nH]c(-n3cccn3)cc2c1 | < 4.00 | < 4.00 | < 4.00 | < 4.00 | 4.07 | < 4.00 | < 4.00 | < 4.00 | – | – | – |
| 0.49 | 6.52 | 5.49 | 5.68 | 5.40 | O=C1NC(=O)c2c1c1c3ccccc3[nH]c1n1nccc21 | 6.70 | 5.10 | 4.60 | 5.70 | 6.40 | 4.66 | 4.60 | 5.52 | – | 23.9 | – |
| – | – | – | – | – | COc1ccc2[nH]c(-c3ccc[nH]3)c(C3CC(=O)NC3=O)c2c1 (configuration not stated) | 4.82 | 5.40 | 6.22 | 4.28 | 5.40 | 5.22 | 4.72 | 5.22 | – | – | – |
| 0.045 | 5.46 | 5.15 | < 5.00 | < 5.00 | Cc1ccc2[nH]c3c(c4c(c5ccnn53)C(=O)NC4=O)c2c1 | 4.24 | 5.10 | 4.43 | 5.30 | 5.40 | 4.12 | 5.05 | 4.19 | – | 13.9 | – |
| – | – | – | – | – | COc1ccc2[nH]c(-n3cccn3)c(C3=C(Br)C(=O)NC3=O)c2c1 | 4.57 | 4.54 | 5.10 | 4.52 | 4.59 | 4.59 | 4.96 | 4.52 | – | – | – |
| – | – | – | – | – | COc1ccc2[nH]c3c4cn[nH]c4c4c(c3c2c1)C(=O)NC4=O | 4.29 | < 4.00 | 4.43 | – | 4.38 | < 4.00 | – | 4.35 | – | – | – |
| 0.041 | 7.05 | 6.80 | 6.74 | 6.29 | O=C1NC(=O)c2c1c1c3cc(O)ccc3[nH]c1n1nccc21 | 5.10 | 4.82 | 5.15 | – | 5.15 | 4.44 | – | 4.64 | – | 3.9 | – |
| – | – | – | – | – | Cc1ccc2[nH]c(-c3ccc[nH]3)c(C3CC(=O)NC3=O)c2c1 (configuration not stated) | 5.30 | 4.70 | 6.30 | < 4.00 | 5.40 | 4.96 | 4.54 | 5.10 | – | – | – |
| 0.7 | < 5.00 | < 5.00 | < 5.00 | < 5.00 | COc1ccc2[nH]c3c(c4c(c5ccnn53)C(=O)NC4=O)c2c1 | < 4.00 | 5.10 | – | 4.46 | 4.47 | < 4.00 | – | 4.66 | – | – | – |
| – | – | – | – | – | O=C1NC(=O)c2c1c1c3ccccc3[nH]c1n1cncc21 [ISOGRANULATIMIDE] | < 4.00 | 4.10 | 4.46 | – | 4.21 | 4.04 | 4.00 | < 4.00 | – | 17.2 | – |
| 0.42 | 6.59 | 5.96 | 6.70 | 5.59 | O=C1NC(=O)c2c1c1c3cc(O)ccc3[nH]c1c1cccn21 | < 4.00 | < 4.00 | 4.03 | < 4.00 | 4.00 | < 4.00 | < 4.00 | < 4.00 | – | – | – |
| – | – | – | – | – | Cc1ccc2[nH]c(-c3ccc[nH]3)cc2c1 | – | – | – | – | – | – | – | – | – | 5 | – |
| – | – | – | – | – | COc1ccc2[nH]c(-c3ccc[nH]3)c(C3CC(=O)N(C)C3=O)c2c1 (configuration not stated) | 5.00 | 5.15 | 5.22 | 4.38 | 4.60 | 4.43 | 5.15 | 4.55 | – | – | Active |
| – | – | – | – | – | COc1ccc2[nH]c(-c3ccc[nH]3)cc2c1 | 4.37 | 4.26 | 4.21 | 4.48 | 4.59 | 4.59 | 4.08 | 4.30 | – | 8.3 | – |
| – | – | – | – | – | Cc1ccc2[nH]c(-n3cccn3)cc2c1 | < 4.00 | < 4.00 | < 4.00 | < 4.00 | 4.06 | < 4.00 | < 4.00 | < 4.00 | – | – | – |
| 1.7 | 5.00 | < 5.00 | < 5.00 | < 5.00 | COc1ccc2[nH]c3c(c4c(n5cccc35)C(=O)NC4=O)c2c1 | 4.59 | 4.59 | 4.66 | 4.43 | 4.41 | 4.18 | 4.46 | 4.24 | – | – | – |
